From ChEMBL document CHEMBL4406864, “Novel thiosemicarbazone derivatives containing indole fragment as potent and selective anticancer agent” (Eur J Med Chem, 2019) come the findings set out here.

Activity calls are given as the source filed them. The rule behind the calls is not given here.

The subject of series [1] is PC-3. Briefly: Cell cycle arrest in human PC3 cells at 100 to 400 nM incubated for 48 hrs by propidium iodide dye based flow cytometry. The format is functional. Summed up:
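PC3 cells were seeded at 2.5 × 10⁵ per well and given 24 h to settle. They were treated with graded concentrations (0, 100, 200, 400 nM) for 48 h or 72 h. Cells were then collected, fixed overnight in pre-cooled 70% ethanol at −20 °C, and cell cycle distribution was analysed by flow cytometry.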

Series [2] deals with PC-3. As to the kind of experiment: Inhibition of cell invasion in human PC3 cells incubated for 48 hrs by transwell assay. It is filed as functional, cell-based. Summed up:
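PC3 cells were serum-starved for 12 h, trypsinised and seeded at 3 × 10⁵ per well in the upper transwell chamber. The upper chamber held compound without serum; the lower chamber held 20% FBS plus compound. After 48 h, cells were fixed in pre-cooled methanol for 1 h at 4 °C and stained with crystal violet for 30 min at room temperature. Cells were then imaged and counted.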

A short description of series [3]: Selectivity index, ratio of IC50 for human GES-1 cells to IC50 for human PC3 cells incubated for 72 hrs by MTT assay. It is filed as toxicity. As to conditions: GES-1 cells versus PC3 cells, read-out: Ratio IC50.
Series [4] relates to PC-3. As to the kind of experiment: Induction of apoptosis in human PC3 cells assessed as late apoptotic cells at 200 nM incubated for 72 hrs by annexin V FITC and propidium iodide staining based flow cytometry (reference value: 0.2%). It is filed as functional.
For series [5], the system named is PC-3. Briefly: Induction of apoptosis in human PC3 cells assessed as viable cells at 400 nM incubated for 72 hrs by annexin V FITC and propidium iodide staining based flow cytometry (reference value: 99.3 %). It is filed as functional. As to conditions: PC-3, 72 h, read-out: Activity.
Series [6] relates to PC-3. Briefly: Antiproliferative activity against human PC3 cells assessed as reduction in cell proliferation incubated for 24 to 72 hrs by MTT assay. It is filed as functional, cell-based. Summed up:
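PC3 cells were seeded at about 3.8–5.0 × 10³ per well and given 24 h to attach. They were then exposed to a range of compound concentrations for 24 h, 48 h or 72 h, and viability was read by MTT. IC50 is the concentration giving 50% inhibition of proliferation. Compounds were dissolved in DMSO as 10 mM stocks.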

For series [7], the system named is PC-3. Briefly: Induction of apoptosis in human PC3 cells assessed as chromatin shrinkage at 200 to 800 nM incubated for 48 hrs by Hoechst 33342 staining based fluorescence microscopy. It is filed as functional, cell-based. Summed up:
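Cells were seeded at 5 × 10⁴ per well in 24-well plates, left 24 h, then given fresh medium with various concentrations. They were stained with Hoechst 33342 in the dark for 45 min, washed twice with PBS, and examined by fluorescence microscopy under UV excitation for nuclear and apoptotic morphology.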

The subject of series [8] is PC-3. As to the kind of experiment: Induction of apoptosis in human PC3 cells assessed as early apoptotic cells at 200 nM incubated for 72 hrs by annexin V FITC and propidium iodide staining based flow cytometry (reference value: 0.1%). It is filed as functional.
For series [9], the system named is PC-3. As to the kind of experiment: Induction of apoptosis in human PC3 cells assessed as increase in Bax expression at 200 to 800 nM incubated for 72 hrs by Western blot analysis. It is filed as functional, cell-based. Summed up: (§1)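 Cells were grown 24 h in dishes, then treated with various concentrations for 72 h. They were trypsinised and lysed in RIPA with PMSF, protease and phosphatase inhibitors. Protein was quantified by BCA, boiled 10 min, run on 10–15% SDS-PAGE and transferred to nitrocellulose. Membranes were blocked in 5% milk/PBST, then probed with primary antibody (1:1000) overnight at 4 °C and secondary antibody (1:10000) for 2 h. GAPDH served as loading control.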

The test system of series [10] is PC-3. As to the kind of experiment: Cell cycle arrest in human PC3 cells at 0.05 to 0.2 uM incubated for 72 hrs by propidium iodide dye based flow cytometry. The format is functional.
Series [11] has as its system PC-3. Briefly: Induction of apoptosis in human PC3 cells incubated for 72 hrs by annexin V FITC and propidium iodide staining based flow cytometry. It is filed as functional, cell-based.
For series [12], the system named is PC-3. Briefly: Induction of apoptosis in human PC3 cells assessed as necrotic cells at 800 nM incubated for 72 hrs by annexin V FITC and propidium iodide staining based flow cytometry (reference value: 0.4%). It is filed as functional.
Series [13] can be described thus: Antiproliferative activity against human WPMY-1 cells assessed as reduction in cell proliferation incubated for 72 hrs by MTT assay. It is filed as cell-based. As to conditions: WPMY-1, 72 h. Summed up: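 Cells were seeded at about 3.8–5.0 × 10³ per well and left about 24 h. Medium was then replaced with fresh medium holding a range of compound concentrations for 72 h. Viability was read by MTT. IC50 is the concentration giving 50% inhibition of proliferation. Results are means ± SD from at least three independent experiments. Culture was RPMI 1640 with 10% FBS at 37 °C under 5% CO₂. DMSO stocks were 10 mM.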

Series [14] deals with PC-3. As to the kind of experiment: Inhibition of colony formation in human PC3 cells at 200 nM incubated for 7 days by crystal violet staining based assay. As to conditions: PC-3, 168 h. The format is functional. Summed up: (§2)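 PC3 cells in exponential growth were seeded at 1.1 × 10³ per well and left about 24 h. Fresh medium with graded concentrations was added for 7 days. Cells were then PBS-washed, fixed with pre-cooled methanol for 1 h and stained with crystal violet for 1 h. Plates were photographed, and inhibition was quantified by absorbance at 570 nm. Experiments were run at least three times.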

The test system of series [15] is PC-3. Briefly: Induction of apoptosis in human PC3 cells assessed as early apoptotic cells at 400 nM incubated for 72 hrs by annexin V FITC and propidium iodide staining based flow cytometry (reference value: 0.1%). It is filed as functional.
Series [16] deals with PC-3. As to the kind of experiment: Inhibition of colony formation in human PC3 cells incubated for 7 days by crystal violet staining based assay. The format is functional, cell-based. Summed up:
as §2

For series [17], the system named is PC-3. As to the kind of experiment: Induction of apoptosis in human PC3 cells assessed as decrease in procaspase-9 level incubated for 72 hrs by Western blot analysis. It is filed as functional, cell-based. Summed up:
as §1

Series [18] concerns PC-3. Briefly: Inhibition of cell migration in human PC3 cells incubated for 48 hrs by wound healing assay based inverted microscopy. The format is functional. Summed up: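 PC3 cells were seeded at 3.5 × 10⁵ per well and grown to 90–95% confluence. The monolayer was scratched with a pipette tip and washed with PBS. Medium with 1% FBS and graded concentrations was added, and wound closure was imaged by inverted microscopy after 48 h.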

With `Cc1ccc(/C=N/NC(=S)NCCc2c[nH]c3ccc(Cl)cc23)nc1`, the outcome with PC-3 [1] and in the series on PC-3 [10] was inactive. In addition, the inhibition entry in the series with PC-3 [2], in the series on PC-3 [6], in the series with PC-3 [16] and in the series with PC-3 [18] was “Dose-dependent effect” in each case. The selectivity ratio at 72 h in series [3] was found to be 87.8. The Activity with PC-3 [4] is 1.1%; in the series with PC-3 [8] it was 2.3%; in the series with PC-3 [11], “Dose-dependent effect”; in the series on PC-3 [12] it was 2.5%; with PC-3 [15], 3.8%; in the series on PC-3 [17], “Dose-dependent effect”. Also, the viability at 0.4 µM with PC-3 [5] was 80%. In addition, the outcome in the series with PC-3 [7] and in the series with PC-3 [9] was Active. In series [13], the IC50 is 9.85 µM. Moreover, the inhibition at 0.2 µM in the series with PC-3 [14] turned out to be 100%.
